Each structure is given as a SMILES string. Read-outs that look alike come from different tables or passages of the source.

For data set [1] the following is noted: cited from earlier work.
For data set [2] the following is noted: oral administration with food vs fasted; cited from earlier work.
Data set [3] has as its system ROS1 wild-type and G2032R mutant xenograft models. The note with it: cited from earlier work.
The conditions of data set [4]: single 160 mg dose, fasted, cited from earlier work.
The next data set concerns HCC78 cells. As to conditions: cited from earlier work.
Data set [5] concerns the target wild-type and mutant ROS1. As to conditions: preclinical data; cited from earlier work.
A short description of data set [6]: Metabolism in human liver microsomes. The format is in vitro ADME. On the technique in general: Liver microsomes are a subcellular fraction often used to study metabolism.
The nature of a further data set: Safety assessment. The format is in vivo, human. The method in brief:
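Randomized crossover in healthy adults (fasted-fed or fed-fasted, 14-day washout). A TEAE counted any AE absent before dosing, or pre-existing and worsening in intensity or frequency after dosing. AEs graded; serious AEs and discontinuations recorded. Analysis set: every subject receiving at least one dose.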

The next data set in a line: In vitro solubility. It counts as physicochemical.
The next data set concerns the target ALK. The note with it: preclinical data; cited from earlier work.
Data set [7] is classed as in vivo, human. As to conditions: 160 mg single oral dose. The method in brief:
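Healthy adults randomized 1:1 to fasted-fed or fed-fasted sequence, 14-day washout; ≥10-h overnight fast pre-dose, no drinking 1 h before to 2 h after, fasting 4 h post-dose. Plasma sampled pre-dose to 168 h, spun 1700g, 2–8 °C, 10 min, kept −70 °C; validated LC-MS/MS; non-compartmental parameters. Ln-transformed Cmax/AUC in linear mixed model; fed/fasted GMR with 90% CI, limits 0.80–1.25.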

The subject of data set [8] is BaF3 cells expressing ROS1 fusion wild-type and resistance mutants. The note with it: cited from earlier work.
The test system of another data set is Caco-2. Briefly: Caco-2 permeability assay. It counts as in vitro ADME. As to conditions: Caco-2, concentrations 2.00 to 50.0 µM.
The subject of a further data set is ALK-positive NSCLC. The note with it: cited from earlier work; for Objective response rate (ORR): phase I; for IRC-assessed ORR: phase II.
The mark [9] stands for this setting: 160 mg single dose, fed (high-fat meal).
Where [10] appears, read: oral 20–210 mg/day, ALK-positive NSCLC patients.

`CCc1cc2c(cc1N1CCC(N3CCOCC3)CC1)C(C)(C)c1[nH]c3cc(C#N)ccc3c1C2=O` [alectinib]: in data set [1] (approved ALK and ROS1 TKIs), the BCS class entry is reported as “BCS class IV”.
As to `C[C@H]1Oc2cc(cnc2N)-c2c(nn(C)c2C#N)CN(C)C(=O)c2ccc(F)cc21` [lorlatinib], in [1] (approved ALK and ROS1 TKIs), the BCS class entry is “BCS class IV”.
Turning to `Cc1cc(Nc2ncc(Cl)c(Nc3ccccc3S(=O)(=O)C(C)C)n2)c(OC(C)C)cc1C1CCNCC1` [ceritinib], in data set [1] (approved ALK and ROS1 TKIs), the BCS class result was “BCS class IV”. Further, in data set [2], the “Effect of food on drug exposure / PK” value is “improved exposure”; the “Effect of food on safety” value was “improved exposure and safety with food”.
With `C[C@@H](Oc1cc(-c2cnn(C3CCNCC3)c2)cnc1N)c1c(Cl)ccc(F)c1Cl` [crizotinib], in data set [1] (approved ALK and ROS1 TKIs), the BCS class result is on record as “BCS class IV”.
In the case of `CN1CCN(c2ccc(C(=O)Nc3n[nH]c4ccc(Cc5cc(F)cc(F)c5)cc34)c(NC3CCOCC3)c2)CC1` [entrectinib], in [1] (approved ALK and ROS1 TKIs), the BCS class entry is “BCS class II”.
On to `Cc1cc(Nc2ncc(Cl)c(Nc3ccccc3S(=O)(=O)C(C)C)n2)c2c(c1C1CCN(C)CC1)C[C@@H](C)O2` [SAF-189s], for which the “Growth of xenograft models” value in data set [3] is recorded as “inhibited growth”. In addition, the “AUC0-∞, geometric mean (CV%)” value in data set [4] (nine patients) is on record as 1970 (30.0) ng·h/mL. The “Cmax, geometric mean (CV%)” value in data set [4] (nine patients) is reported as 41.9 (27.0) ng/mL. For the same compound, the “t½, geometric mean (CV%)” value in [4] (nine patients) is recorded as 39.3 (25.6) h. In data set [4] (patients), the Median tmax was 3.0 h. Moreover, in data set [1] (low solubility and low gastrointestinal permeability), the BCS class entry was “class IV”. Also, the “Inhibition of cell proliferation” value (with HCC78 cells; in data set [8]) was “potent inhibition” in each case. The “IC50 against wild-type and mutant ROS1 kinase activity” value in [5] is reported as “sub-nanomolar to nanomolar”. In data set [6], the Main metabolizing enzyme entry was “mainly metabolized by cytochrome P450 3A4 (CYP3A4)”. For the same compound, the “Incidence of TEAEs” value came out at 54.2% in “Safety assessment” (160 mg single dose, fasted) and 29.2% in the data set “Safety assessment” (setting [9]). In addition, the “Incidence of gastrointestinal disorders” value in the data set “Safety assessment” (160 mg single dose, fasted) came to 41.7%; in “Safety assessment” (setting [9]), 4.2%. The Incidence of headache in the data set “Safety assessment” (160 mg single dose, fasted) stood at 12.5%; in the data set “Safety assessment” (setting [9]) it was 0.0%. In the data set “Safety assessment” (160 mg single dose, fasted and fed), the “Serious AEs” value is reported as “no serious AEs were reported”. Besides, the “Discontinuation of the study due to an AE” value in “Safety assessment” (160 mg single dose, Grade 1 vomiting) was “Only one volunteer”. The Tolerability result is reported as “generally well tolerated” in the data set “Safety assessment” (single doses of 160 mg, healthy volunteers) and “well tolerated” in the data set with ALK-positive NSCLC (oral 20–210 mg/day, fasted state, ALK-positive NSCLC patients). Moreover, the Solubility result in “In vitro solubility” (0.1 mol/L hydrochloric acid, in vitro) is “slightly soluble”; in “In vitro solubility” (pH 6.8, in vitro), “poor solubility”. The “IC50 against ALK kinase activity” value on ALK is on record as “sub-nanomolar to nanomolar”. Further, in data set [7] (fed vs fasted), the “Effect of high-fat meal on the PK profile” value is given as “minimal effect”. For the same compound, the “Geometric mean ratio: fed/fasted, AUC0-t” value in data set [7] (n = 23) was 105.1%. For the same compound, the “Geometric mean ratio: fed/fasted, AUC0-∞” value in data set [7] (n = 23) was determined as 105.5%. Besides, in data set [7] (n = 23), the “Geometric mean ratio: fed/fasted, Cmax” value was 109.1%. Further, in the data set with Caco-2, the Drug efflux result is “evidence of drug efflux”. For the same compound, the Permeability result with Caco-2 was “low permeability”. Besides, the Anti-tumor efficacy entry in the data set on ALK-positive NSCLC (setting [10]) is listed as “promising anti-tumor efficacy”. In addition, in the data set on ALK-positive NSCLC (setting [10]), the Intracranial activity result is given as “had intracranial activity”. For the same compound, the “Objective response rate (ORR)” value with ALK-positive NSCLC (ALK inhibitor-naive subgroup (8/11)) is 72.7%; with ALK-positive NSCLC (all patients (28/45), oral 20–210 mg/day, fasted), 62.2%; in the data set on ALK-positive NSCLC (brain metastases subgroup (17/27)), 63.0%. The “IRC-assessed ORR” value in the data set with ALK-positive NSCLC (ALK inhibitor-naive patients (95/104)) is on record as 91.3%; in the data set on ALK-positive NSCLC (all patients (116/150)), 77.3%; in the data set on ALK-positive NSCLC (brain metastases subgroup (50/71)) it was 70.4%; in the data set on ALK-positive NSCLC (crizotinib-pretreated group (17/26)), 65.4%. The “Tolerability of single doses” value with ALK-positive NSCLC (single doses of 160 mg, most AEs Grade 1 or 2) was “generally well tolerated”.
`COc1cc(N2CCC(N3CCN(C)CC3)CC2)ccc1Nc1ncc(Cl)c(Nc2ccccc2P(C)(C)=O)n1` [brigatinib]: the BCS class entry in data set [1] (approved ALK and ROS1 TKIs) is listed as “BCS class I”.

These data come from article PMC10676332 (Drugs in R&D, 2023).
